Results published in ChEMBL document CHEMBL1137156, “Novel substituted 4-phenyl-[1,3]dioxanes: potent and selective orexin receptor 2 (OX(2)R) antagonists” (Bioorg Med Chem Lett, 2004).

Organism: Homo sapiens
Assay: Selectivity of Orexin type 2 receptor over Orexin type 1 receptor

SMILES | Selectivity
CC1(C)OC[C@H](NC(=O)Nc2ccccc2-c2ccccc2)[C@H](c2ccccc2)O1 | 4
CC1(C)OC[C@H](NC(=O)Nc2ccccc2-c2cccs2)[C@H](c2ccccc2)O1 | 20
CC1(C)OC[C@H](NC(=O)Nc2ccccc2F)[C@H](c2ccccc2)O1 | > 20
CC1(C)OC[C@H](NC(=O)Nc2ccccc2-c2ccccc2Cl)[C@H](c2ccccc2)O1 | 5
CC1(C)OC[C@H](NC(=O)Nc2ccc(Cl)cc2Cl)[C@H](c2ccccc2)O1 | 100
Cc1ccc(Cl)c(NC(=O)N[C@H]2COC(C)(C)O[C@H]2c2ccccc2)c1 | > 80
CC1(C)OC[C@H](NC(=O)Nc2ccccc2C(F)(F)F)[C@H](c2ccccc2)O1 | > 100
CC1(C)OC[C@H](NC(=O)Nc2ccccc2-c2cccnc2)[C@H](c2ccccc2)O1 | > 20
CC1(C)OC[C@H](NC(=O)Nc2ccccc2-c2ccsc2)[C@H](c2ccccc2)O1 | 30
CC1(C)OC[C@H](NC(=O)Nc2cc(Cl)ccc2Cl)[C@H](c2ccccc2)O1 | > 80
CC1(C)OC[C@H](NC(=O)Nc2ccccc2I)[C@H](c2ccccc2)O1 | > 70
COc1ccccc1NC(=O)N[C@H]1COC(C)(C)O[C@H]1c1ccccc1 | > 4
CC1(C)OC[C@H](/N=C(\S)Nc2ccc(Cl)cc2Cl)[C@H](c2ccccc2)O1 | > 50
CC1(C)OC[C@H](NC(=O)Nc2ccccc2)[C@H](c2ccccc2)O1 | > 20
Cc1ccc(/N=C(\NC#N)N[C@H]2COC(C)(C)O[C@H]2c2ccccc2)c(Br)c1 | > 8
CC1(C)OC[C@H](NC(=O)Oc2ccccc2Cl)[C@H](c2ccccc2)O1 | > 6
CC1(C)OC[C@H](/N=C(\S)Nc2ccccc2Br)[C@H](c2ccccc2)O1 | > 30
CC1(C)OC[C@H](NC(=O)Nc2ccccc2Cl)[C@H](c2ccccc2)O1 | > 100
CC1(C)OC[C@H](NC(=O)Nc2ccc(Br)cc2)[C@H](c2ccccc2)O1 | > 40
CC1(C)OC[C@H](NC(=O)Nc2cccc(Br)c2)[C@H](c2ccccc2)O1 | > 9
CC1(C)OC[C@H](NC(=O)c2ccc(Cl)cc2Cl)[C@H](c2ccccc2)O1 | > 50
CC1(C)OC[C@H](NC(=O)Nc2c(Cl)cccc2Cl)[C@H](c2ccccc2)O1 | > 2
Cc1cc(Br)ccc1NC(=O)N[C@H]1COC(C)(C)O[C@H]1c1ccccc1 | 200
CC(C)c1ccccc1NC(=O)N[C@H]1COC(C)(C)O[C@H]1c1ccccc1 | > 4
CC1(C)OC[C@H](NC(=O)Nc2ccc(Br)cc2Cl)[C@H](c2ccccc2)O1 | > 900
Cc1ccc(NC(=O)N[C@H]2COC(C)(C)O[C@H]2c2ccccc2)c(C)c1 | > 70
CC1(C)OC[C@H](NC(=O)Nc2ccc(Br)cc2Br)[C@H](c2ccccc2)O1 | 600
CC1(C)OC[C@H](NC(=O)Nc2ccccc2-c2cccc(Cl)c2)[C@H](c2ccccc2)O1 | 6
CC1(C)OC[C@H](NC(=O)Cc2ccccc2Br)[C@H](c2ccccc2)O1 | > 7

Biological target: T1, Orexin/Hypocretin receptor type 1 (Homo sapiens, UniProt O43613)
T1 sequence (O43613 whole entry): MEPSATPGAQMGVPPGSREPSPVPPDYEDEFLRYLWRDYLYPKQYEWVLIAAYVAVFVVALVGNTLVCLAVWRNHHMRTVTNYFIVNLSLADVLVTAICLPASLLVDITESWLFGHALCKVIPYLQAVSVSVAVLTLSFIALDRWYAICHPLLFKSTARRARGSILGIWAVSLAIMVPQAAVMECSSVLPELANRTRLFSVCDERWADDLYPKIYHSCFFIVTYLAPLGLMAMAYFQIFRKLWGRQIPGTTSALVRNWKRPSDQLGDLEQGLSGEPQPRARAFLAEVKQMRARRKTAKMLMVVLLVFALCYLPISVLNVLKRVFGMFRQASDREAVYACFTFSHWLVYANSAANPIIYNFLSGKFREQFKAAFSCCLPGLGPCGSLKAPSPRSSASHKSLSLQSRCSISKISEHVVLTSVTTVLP
Assay: Binding affinity towards human orexin receptor type 1 was determined using [125I]-Orexin A as radio ligand
Procedure, shortened: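 Clonal CHO-K1 cells expressing the orexin receptor, grown adherent on poly-D-lysine-coated plates. Binding in Dulbecco's PBS with 0.1% w/v BSA, 10⁵ cpm ¹²⁵I-orexin A (2200 Ci/mmol) plus test compound, 90-120 min at room temperature. Wells washed with iced buffer, then scintillation counted. Ki with 95% confidence intervals from N = 3 assays.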

SMILES | Ki [nM]
CC1(C)OC[C@H](NC(=O)Nc2ccccc2-c2ccccc2)[C@H](c2ccccc2)O1 | 501
CC1(C)OC[C@H](NC(=O)Nc2ccccc2-c2cccs2)[C@H](c2ccccc2)O1 | 1000
CC1(C)OC[C@H](NC(=O)Nc2ccccc2F)[C@H](c2ccccc2)O1 | > 10000
CC1(C)OC[C@H](NC(=O)Nc2ccccc2-c2ccccc2Cl)[C@H](c2ccccc2)O1 | 126
CC1(C)OC[C@H](NC(=O)Nc2ccc(Cl)cc2Cl)[C@H](c2ccccc2)O1 | 2510
Cc1ccc(Cl)c(NC(=O)N[C@H]2COC(C)(C)O[C@H]2c2ccccc2)c1 | > 5010
CC1(C)OC[C@H](NC(=O)Nc2ccccc2C(F)(F)F)[C@H](c2ccccc2)O1 | > 10000
CC1(C)OC[C@H](NC(=O)Nc2ccccc2-c2cccnc2)[C@H](c2ccccc2)O1 | > 5010
CC1(C)OC[C@H](NC(=O)Nc2ccccc2-c2ccsc2)[C@H](c2ccccc2)O1 | 2000
CC1(C)OC[C@H](NC(=O)Nc2cc(Cl)ccc2Cl)[C@H](c2ccccc2)O1 | > 5010
CC1(C)OC[C@H](NC(=O)Nc2ccccc2I)[C@H](c2ccccc2)O1 | > 5010
COc1ccccc1NC(=O)N[C@H]1COC(C)(C)O[C@H]1c1ccccc1 | > 10000
CC1(C)OC[C@H](/N=C(\S)Nc2ccc(Cl)cc2Cl)[C@H](c2ccccc2)O1 | > 10000
CC1(C)OC[C@H](NC(=O)Nc2ccccc2)[C@H](c2ccccc2)O1 | > 10000
Cc1ccc(/N=C(\NC#N)N[C@H]2COC(C)(C)O[C@H]2c2ccccc2)c(Br)c1 | > 10000
CC1(C)OC[C@H](NC(=O)Oc2ccccc2Cl)[C@H](c2ccccc2)O1 | > 10000
CC1(C)OC[C@H](/N=C(\S)Nc2ccccc2Br)[C@H](c2ccccc2)O1 | > 10000
CC1(C)OC[C@H](NC(=O)Nc2ccccc2Cl)[C@H](c2ccccc2)O1 | > 10000
CC1(C)OC[C@H](NC(=O)Nc2ccc(Br)cc2)[C@H](c2ccccc2)O1 | > 10000
CC1(C)OC[C@H](NC(=O)Nc2cccc(Br)c2)[C@H](c2ccccc2)O1 | > 10000
CC1(C)OC[C@H](NC(=O)c2ccc(Cl)cc2Cl)[C@H](c2ccccc2)O1 | > 10000
CC1(C)OC[C@H](NC(=O)Nc2c(Cl)cccc2Cl)[C@H](c2ccccc2)O1 | > 10000
Cc1cc(Br)ccc1NC(=O)N[C@H]1COC(C)(C)O[C@H]1c1ccccc1 | > 10000
CC(C)c1ccccc1NC(=O)N[C@H]1COC(C)(C)O[C@H]1c1ccccc1 | > 10000
CC1(C)OC[C@H](NC(=O)Nc2ccc(Br)cc2Cl)[C@H](c2ccccc2)O1 | > 5010
Cc1ccc(NC(=O)N[C@H]2COC(C)(C)O[C@H]2c2ccccc2)c(C)c1 | > 10000
CC1(C)OC[C@H](NC(=O)Nc2ccc(Br)cc2Br)[C@H](c2ccccc2)O1 | 3160
CC1(C)OC[C@H](NC(=O)Nc2ccccc2-c2cccc(Cl)c2)[C@H](c2ccccc2)O1 | 501
CC1(C)OC[C@H](NC(=O)Cc2ccccc2Br)[C@H](c2ccccc2)O1 | > 10000
CC1(C)OC[C@H](NC(=O)Nc2ccccc2Br)[C@H](c2ccccc2)O1 | 2000

Biological target: T2, Orexin receptor type 2 (Homo sapiens, UniProt O43614)
T2 sequence (O43614 whole entry): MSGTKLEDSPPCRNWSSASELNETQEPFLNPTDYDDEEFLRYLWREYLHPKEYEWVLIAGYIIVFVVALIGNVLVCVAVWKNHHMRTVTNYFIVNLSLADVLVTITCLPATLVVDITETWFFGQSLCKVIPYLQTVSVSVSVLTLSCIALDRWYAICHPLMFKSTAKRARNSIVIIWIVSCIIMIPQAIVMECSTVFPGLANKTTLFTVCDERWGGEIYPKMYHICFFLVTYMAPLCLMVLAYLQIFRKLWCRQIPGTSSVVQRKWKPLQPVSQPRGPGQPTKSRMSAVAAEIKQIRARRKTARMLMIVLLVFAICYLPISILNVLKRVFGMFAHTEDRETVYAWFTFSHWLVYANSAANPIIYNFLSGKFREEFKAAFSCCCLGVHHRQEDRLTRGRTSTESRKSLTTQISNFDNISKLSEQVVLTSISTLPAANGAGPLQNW
Assay: Binding affinity towards human orexin receptor type 2 was determined using [125I]-Orexin A as radio ligand

SMILES | Ki [nM]
CC1(C)OC[C@H](NC(=O)Nc2ccccc2-c2ccccc2)[C@H](c2ccccc2)O1 | 100
CC1(C)OC[C@H](NC(=O)Nc2ccccc2-c2cccs2)[C@H](c2ccccc2)O1 | 50.1
CC1(C)OC[C@H](NC(=O)Nc2ccccc2F)[C@H](c2ccccc2)O1 | 398
CC1(C)OC[C@H](NC(=O)Nc2ccccc2-c2ccccc2Cl)[C@H](c2ccccc2)O1 | 25.1
CC1(C)OC[C@H](NC(=O)Nc2ccc(Cl)cc2Cl)[C@H](c2ccccc2)O1 | 20
Cc1ccc(Cl)c(NC(=O)N[C@H]2COC(C)(C)O[C@H]2c2ccccc2)c1 | 63.1
CC1(C)OC[C@H](NC(=O)Nc2ccccc2C(F)(F)F)[C@H](c2ccccc2)O1 | 100
CC1(C)OC[C@H](NC(=O)Nc2ccccc2-c2cccnc2)[C@H](c2ccccc2)O1 | 316
CC1(C)OC[C@H](NC(=O)Nc2ccccc2-c2ccsc2)[C@H](c2ccccc2)O1 | 79.4
CC1(C)OC[C@H](NC(=O)Nc2cc(Cl)ccc2Cl)[C@H](c2ccccc2)O1 | 63.1
CC1(C)OC[C@H](NC(=O)Nc2ccccc2I)[C@H](c2ccccc2)O1 | 79.4
COc1ccccc1NC(=O)N[C@H]1COC(C)(C)O[C@H]1c1ccccc1 | 2510
CC1(C)OC[C@H](/N=C(\S)Nc2ccc(Cl)cc2Cl)[C@H](c2ccccc2)O1 | 200
CC1(C)OC[C@H](NC(=O)Nc2ccccc2)[C@H](c2ccccc2)O1 | 501
Cc1ccc(/N=C(\NC#N)N[C@H]2COC(C)(C)O[C@H]2c2ccccc2)c(Br)c1 | 1260
CC1(C)OC[C@H](NC(=O)Oc2ccccc2Cl)[C@H](c2ccccc2)O1 | 1580
CC1(C)OC[C@H](/N=C(\S)Nc2ccccc2Br)[C@H](c2ccccc2)O1 | 398
CC1(C)OC[C@H](NC(=O)Nc2ccccc2Cl)[C@H](c2ccccc2)O1 | 79.4
CC1(C)OC[C@H](NC(=O)Nc2ccc(Br)cc2)[C@H](c2ccccc2)O1 | 251
CC1(C)OC[C@H](NC(=O)Nc2cccc(Br)c2)[C@H](c2ccccc2)O1 | 1000
CC1(C)OC[C@H](NC(=O)c2ccc(Cl)cc2Cl)[C@H](c2ccccc2)O1 | 200
CC1(C)OC[C@H](NC(=O)Nc2c(Cl)cccc2Cl)[C@H](c2ccccc2)O1 | > 5010
Cc1cc(Br)ccc1NC(=O)N[C@H]1COC(C)(C)O[C@H]1c1ccccc1 | 39.8
CC(C)c1ccccc1NC(=O)N[C@H]1COC(C)(C)O[C@H]1c1ccccc1 | 2510
CC1(C)OC[C@H](NC(=O)Nc2ccc(Br)cc2Cl)[C@H](c2ccccc2)O1 | 6.31
Cc1ccc(NC(=O)N[C@H]2COC(C)(C)O[C@H]2c2ccccc2)c(C)c1 | 126
CC1(C)OC[C@H](NC(=O)Nc2ccc(Br)cc2Br)[C@H](c2ccccc2)O1 | 5.01
CC1(C)OC[C@H](NC(=O)Nc2ccccc2-c2cccc(Cl)c2)[C@H](c2ccccc2)O1 | 79.4
CC1(C)OC[C@H](NC(=O)Cc2ccccc2Br)[C@H](c2ccccc2)O1 | 1580

Biological target: T3, Orexin receptor type 2 (Homo sapiens) (UniProt O43614)
T3 sequence (whole entry): T2 sequence (O43614 whole entry)
Assay: Antagonistic activity towards intracellular calcium levels in cells expressing Orexin receptor type 2
Assay type: functional, cell-based
Procedure, shortened: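 Fluo-3 AM-loaded cells expressing OX2R, intracellular Ca⁺⁺ fluorescence. […] For compounds with OX2R pKi above 6.3, pKB came from the orexin B EC50 and IC50s from antagonist dilutions, all on one 96-well plate.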

SMILES | pKb
CC1(C)OC[C@H](NC(=O)Nc2ccc(Cl)cc2Cl)[C@H](c2ccccc2)O1 | 7
CC1(C)OC[C@H](NC(=O)Nc2ccccc2I)[C@H](c2ccccc2)O1 | 6.5
CC1(C)OC[C@H](NC(=O)Nc2ccccc2Cl)[C@H](c2ccccc2)O1 | 6
CC1(C)OC[C@H](NC(=O)Nc2ccc(Br)cc2Br)[C@H](c2ccccc2)O1 | 7.9
CC1(C)OC[C@H](NC(=O)Nc2ccccc2Br)[C@H](c2ccccc2)O1 | 6.3
